Assay: Toxicity liver stage against HepG2, at 10uM
Assay type: cell-based
Design: test concentration 10 uM, cell line HepG2-A16-CD81EGFP
Details: human, HepG2-A16-CD81EGFP cells; read-out: INHIBITION
Summary of the method: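 Uninfected HepG2-A16-CD81EGFP cells, 3 × 10^3 per well, 1536-well, plated on prespotted compound at 10 μM final, parasite-free screening media added to match infected plates; puromycin 10 μM positive, DMSO 0.5% negative; run in parallel with 48 h PbLuc assay at 37 °C, 5% CO2; viability by CellTiter-Glo luminescence, normalized to controls.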

In order of falling cytotoxicity at 10 µM:
1. Cc1oncc1C(=O)N1C[C@H]2CCCC(N(C)Cc3cccs3)[C@H]2C1 (stereo partly specified)  18.8%
2. Cc1noc(C)c1CN1CCC2(CC1)CC(Oc1cccnc1)CO2 (stereo unspecified)  17.8%
3. O=C(O)c1c(-c2ccoc2)ncc2c1CCN(C1CCOC1)C2 (stereo unspecified)  17%
4. CN(Cc1nnc(C2CC2)n1C)S(=O)(=O)c1ccccc1F  16.8%
5. O=C(c1ccc(Cl)s1)N1CCC2(CNS(=O)(=O)c3cnccc3O2)C1 (stereo unspecified)  15.5%
6. COc1cc(I)c(Cl)cc1C(=O)N(C)CC(=O)NC(C)(C)C  15.4%
7. Clc1ccc(N2CCC(C3CCN(Cc4cccnc4)CC3)C2)nc1 (stereo unspecified)  13.5%
8. Cc1[nH]ccc1C(=O)N1C[C@@H]2CC[C@H]1CN(S(=O)(=O)N(C)C)C2  11.8%
9. CCOCCOC(C)C(=O)NCc1ccc(N2CCCCC2)cc1 (stereo unspecified)  11.6%
10. Cc1cc(C(=O)N[C@H]2Cc3ccccc3[C@@H]2N)c(=O)[nH]c1C  11.2%
11. CC1=Nc2c(c(O)nn2C(C)C)C(c2cnn(C)c2)S1 (stereo unspecified)  10.8%
12. Cc1ccccc1C(C)NC(=O)CN1CCN(Cc2ccc(Cl)s2)CC1 (stereo unspecified)  10.8%
13. CC(C)(C)OC(=O)N1CCCN(c2nnc(Br)s2)CC1  10.5%
14. CCn1cc(CN2C[C@@H]3CC[C@H]2CN(C(=O)c2ccncc2)C3)cn1  10.2%
15. Cc1nc(-c2cccnc2)ncc1C(=O)N1CCCC(N(C)C)CC1 (stereo unspecified)  9.81%
16. Cn1ccc(C(=O)NCc2ccccc2Cn2ccnc2)cc1=O  9.42%
17. Cn1cc(CN2CCc3ncn(C)c3C2COCc2ccccc2)cn1 (stereo unspecified)  9.19%
18. CN(CCOc1cccc(F)c1)CC(=O)Nc1ccncc1  9.16%
19. Cc1nc(Nc2nnc(C)s2)cc(C2CCCN2C)n1 (stereo unspecified)  8.67%
20. CNC(=O)CN1CCC(NC(=O)CC(C)CCc2ccccc2)CC1 (stereo unspecified)  8.47%
21. CC(C)n1[nH]c(=O)c2c1NC(=O)CSC2c1cccc(OCC(N)=O)c1 (stereo unspecified)  8.46%
22. Cc1nn(C)c(C)c1CN(C)C(C(=O)O)c1ccc(F)cc1F (stereo unspecified)  8.42%
23. CCCC(C)NC(=O)CCN1C(=O)CCc2cc(F)ccc21 (stereo unspecified)  8.17%
24. CC(=O)N1CCc2c(nc(N(C)C)nc2N(C)CCCC2CCCO2)C1 (stereo unspecified)  7.92%
25. CN(C)CCN1CCCC12CCCN(Cc1ccoc1)C2 (stereo unspecified)  7.88%
26. CC(c1ccco1)N(C(=O)CNc1ccc(C#N)cc1)C1CC1 (stereo unspecified)  7.79%
27. Cc1nnc(SCCCNC(=O)Nc2ccc3c(c2)OCO3)s1  7.28%
28. CCOC(=O)NCCC(=O)NCc1ccnc(Oc2ccc(F)cc2)c1  6.74%
29. CC(C)NC(=O)c1noc2c1CN(Cc1cnn(C)c1)CC2  6.59%
30. COc1ccncc1NCc1cscn1  6.44%
31. CS(=O)(=O)N1C[C@H]2CCCN(Cc3ccsc3)[C@H]2C1  6.43%
32. CCN1CCN(C(=O)C(C)n2cc(Br)cn2)CC1 (stereo unspecified)  6.39%
33. CC(=O)N1CCC(C(=O)N(CC(F)F)c2cccc(Cl)c2)CC1  5.71%
34. CCOc1cc(C)nc(N2CCN(C(=O)CN(C)C3CC3)CC2)n1  5.05%
35. O=C(NCCCOC1CCCCC1)C1NCCc2[nH]cnc21 (stereo unspecified)  4.68%
36. COc1cc(NC(=O)NC(C2CC2)C2CC2)ccc1N1CCOC1=O  4.63%
37. COc1ccsc1C(=O)N1CCCC(n2cncn2)C1 (stereo unspecified)  4.6%
38. CN(C)Cc1cc(=O)n2c(n1)CN(S(=O)(=O)C1CC1)CCC2  4.53%
39. Cc1cnc(CN(C)C2CCN(Cc3sc(C)nc3C)C2)o1 (stereo unspecified)  3.45%
40. CNc1cncc(C2CCCN2C(=O)CCn2ccnc2C(C)C)n1 (stereo unspecified)  3.36%
41. CCCN(CC1CC1)C(=O)Nc1ccc(N2CCSCC2)cc1C  3.05%
42. CCc1c(C)n(CCC#N)c2nc3ccccc3n2c1=O  2.73%
43. COc1ccc(-c2nnc(C(C)N3CCOC(C)(C)C3)o2)cc1 (stereo unspecified)  2.62%
44. CCn1cc(NC(=O)C2CCN(Cc3ccccc3)CC2)cn1  2.41%
45. CCc1cn[nH]c1C1CCN(C(=O)c2cccc(O)c2C)CC1  2.28%
46. Cc1noc(C)c1C(=O)N1CCCC(c2nccn2Cc2cscn2)C1 (stereo unspecified)  2.11%
47. CCc1ccc(CN2CCC3(CC2)NC(=O)CC3c2ccncc2)o1 (stereo unspecified)  1.83%
48. COc1ccc(COCC(=O)NC2CCc3nc(C)cn3C2)cc1 (stereo unspecified)  1.6%
49. CN(Cc1ccccc1)CC(O)Cn1cnc2c(cnn2C)c1=O (stereo unspecified)  1.53%
50. CC(C)Nc1nc2c(c(N(C)C)n1)CCN(Cc1nccn1C)CC2  1.35%
51. CC(=O)N1CCCC1c1nccc(C)n1 (stereo unspecified)  1.31%
52. CC(NC(=O)OC(C)(C)C)c1nnc(S(=O)(=O)Cc2ccccc2Cl)o1 (stereo unspecified)  0.935%
53. CNC(=O)[C@@H]1CN(C(=O)C(C)C)C[C@H]1c1ccnc(N2CCCC2)n1  0.791%
54. O=S(=O)(Cc1ccccc1Cl)N1CCC2(CC1)OCCS2  0.649%
55. CNC(=O)N1Cc2cc(F)ccc2C2(CCN(C)CC2)C1  0.595%
56. CCS(=O)(=O)N1CCCCC1c1nc(CC(C)C)no1 (stereo unspecified)  0.253%
57. CCc1noc(CN(CCc2ccccc2)C2CCN(C)CC2)n1  0.15%
58. Cc1cc(NC2CC3(CCN(Cc4ncccc4F)C3)C2)ncn1 (stereo unspecified)  0.0666%
59. CCc1noc(C(C)N(C)CC(=O)Nc2ccccc2Cl)n1 (stereo unspecified)  -0.0195%
60. O=C(NCc1cccc(Cl)c1)C1=NOC2(CCNC2)C1 (stereo unspecified)  -0.0606%
61. O=C(CC1=CCCCC1)NCc1ccnc(OC2CCOCC2)c1  -0.103%
62. Fc1ccccc1CN1CCC[C@H](Cn2nnc(-c3cccs3)n2)C1  -0.152%
63. O=C1[C@@H]2CCN(Cc3ccoc3)C[C@@H]2OCCN1c1ccccc1  -0.928%
64. CCc1nnc(CN2CCCCC2Cn2cncn2)o1 (stereo unspecified)  -1.1%
65. COc1ccc(-c2cnc(N(C)C)nc2C2CNCCO2)cc1 (stereo unspecified)  -1.4%
66. CS(=O)(=O)N1CC2(CCN(CC3CC3)C2)Cc2ccccc21 (stereo unspecified)  -1.93%
67. c1ccc(CN2CCc3nnc(COc4ccccn4)n3CC2)nc1  -2.1%
68. CCc1ccccc1NC(=O)c1cnn(C)c1C  -2.52%
69. Cc1noc(C)c1CN1CC[C@H]2C[C@@H](c3ccncn3)O[C@@H]2C1  -3.04%
70. Cc1ccc(C(C(=O)NCCN2CCCCCC2)N(C)C)cc1 (stereo unspecified)  -3.12%
71. O=C(O)[C@@H]1CN(CC2CCC2)C[C@H]1c1ccc(F)cc1  -3.62%
72. COCCN1CCC(Nc2ccc(C#N)cc2F)CC1  -3.68%
73. COc1ncccc1CNCc1c(C(C)C)nn(C)c1Cl  -3.74%
74. CN1CCN(Cc2ccccc2Cl)CC12CCC(=O)N(CC1CC1)CC2 (stereo unspecified)  -3.94%
75. COc1cccc(COCC(=O)N2CCC(CC(N)=O)CC2)c1  -4.56%
76. Cn1c(C(=O)NC2CC2)nc2c1CCN(c1ncccn1)C2  -4.75%
77. Cc1nc(CN2CCCC(c3cc(C(F)(F)F)[nH]n3)C2)cs1 (stereo unspecified)  -4.95%
78. c1cnc(N2CCO[C@H]3[C@H](OCc4cccnc4)CC[C@@H]32)nc1  -5.05%
79. Cc1nn(C)c2c(N3CCN(C)CC3)nc(C3CC3)nc12  -5.2%
80. Cc1nc(C2CCCN2C(=O)COCCOc2ccccc2)no1 (stereo unspecified)  -5.82%
81. CN(C)C(=O)COC1COC2(CCN(c3cnccn3)CC2)C1 (stereo unspecified)  -6.29%
82. O=C(CN1CCCCCC1=O)NCC1CCN(c2ccccc2)C1 (stereo unspecified)  -6.5%
83. c1cnn(CC2CCCCN2Cc2cn3ccsc3n2)c1 (stereo unspecified)  -7.08%
84. CCn1cc(C(=O)Nc2ccccc2C(=O)OC)cn1  -7.25%
85. O=C(CN1CCOC(c2ccc(Cl)c(Cl)c2)C1)NCc1ccco1 (stereo unspecified)  -7.31%
86. CN(Cc1nnc(C2CC2)n1C)C1CCN(Cc2nccn2C)C1 (stereo unspecified)  -8.22%
87. CC(C)c1nn(C)c(N2CCOCC2)c1CNCCS(C)(=O)=O  -8.36%
88. CCc1ncc2c(n1)CN(C(C)C(=O)N1CCOCC1)CC2 (stereo unspecified)  -8.52%
89. C[C@H](CCO)NS(=O)(=O)c1ccc(Br)cn1  -8.63%
90. COC(=O)CC(c1cccc(OC(F)F)c1)c1oc(C)cc(=O)c1O (stereo unspecified)  -9.11%
91. CCOc1ccc(C#N)cc1NCC(=O)Nc1cc(F)ccc1F  -9.47%
92. O=C(NCc1ccco1)[C@H]1C[C@@H]2CCN(c3ccncn3)C[C@@H]2O1  -9.58%
93. Cc1ccc(OCCN(C)C(=O)NC(C)c2nncn2C)cc1 (stereo unspecified)  -9.77%
94. CCNC(=O)CN(CC)C(=O)c1cc(-c2cccc(Cl)c2)no1  -9.88%
95. CCn1c(CN2CCN(CC(N)=O)CC2)nc2c(F)cccc21  -9.88%
96. O=C(CN(Cc1cccnc1)CC1CCCO1)Nc1ccc(F)cc1 (stereo unspecified)  -10.7%
97. CCCS(=O)(=O)N1CCC2(CN(c3cnn(C)c3)C(=O)CN2C)C1 (stereo unspecified)  -10.7%
98. Cc1cnn(C2CCCN(C(=O)CCCc3ccccn3)C2)c1 (stereo unspecified)  -11.2%
99. Cc1ccc(OCCC(=O)N2CCOCC2c2ncon2)cc1C (stereo unspecified)  -11.9%
100. CC(NC(=O)c1cccs1)C(=O)NCc1ccccn1 (stereo unspecified)  -12.3%
101. O=C(NCCCN1CCCCCC1=O)c1n[nH]c(=O)c2ccccc12  -12.3%
102. Cc1nccn1[C@@H]1CC[C@@H](NC(=O)CCOc2ccccc2)[C@H]1O  -12.7%
103. COc1ccccc1CC(=O)NCCCN1CCCC1C(=O)N(C)C (stereo unspecified)  -13%
104. CN1N=C(C(=O)N2CCCC(n3ccnc3)C2)CCC1=O (stereo unspecified)  -13.2%
105. CN(C)c1ccc(C(=O)N2CCN(CC(C)(C)O)CC2)nn1  -13.3%
106. Cc1nc(CN2CCC(N(C)Cc3noc(C(C)C)n3)C2)cs1 (stereo unspecified)  -14.1%
107. CC(Cn1cccn1)NC(=O)NCCc1ccsc1 (stereo unspecified)  -14.8%
108. O=C(c1cc(Cl)ccc1OC1CCN(C2CCCC2)CC1)N1CC(O)C1  -16.2%
109. O=C(Nc1nncs1)NC1CCCc2c1cnn2CCO (stereo unspecified)  -17.2%
110. CSC(C)(C)CNC(=O)NC(c1nnc2n1CCC2)C(C)C (stereo unspecified)  -19.9%
111. Cn1c(C(F)(F)F)nn(CCNC(=O)c2cnc3ccccc3n2)c1=O  -20%

From ChEMBL document CHEMBL4513216, “Probing the Open Global Health Chemical Diversity Library for Multistage-Active Starting Points for Next-Generation Antimalarials” (ACS Infect Dis, 2020)
